Reference: ChEMBL document CHEMBL1799933, “Discovery of a selective allosteric M1 receptor modulator with suitable development properties based on a quinolizidinone carboxylic acid scaffold” (J Med Chem, 2011)
Active and inactive are the calls of the source. No cut-off for these calls is given here.

Legend:
Mus musculus [1] = assay: Antiamnesic activity against scopolamine-induced dementia in ip dosed B6SJL mouse assessed as increase in freezing behavior at 7.4 uM plasma concentration; assay type: functional, organism-based
Mus musculus [2] = assay: Antiamnesic activity against scopolamine-induced dementia in ip dosed B6SJL mouse assessed as increase in freezing behavior at 33 uM plasma concentration; assay type: functional, organism-based
[3] = target: T1, Muscarinic acetylcholine receptor M1 (Homo sapiens) (UniProt P11229); assay: Agonist activity at human muscarinic M1 receptor expressed in CHONFAT cells assessed as enhancement of acetylcholine-induced calcium mobilization preincubated for 4 mins measured after 1 hr by FLIPR assay; assay type: functional, cell-based
T1 sequence (whole entry): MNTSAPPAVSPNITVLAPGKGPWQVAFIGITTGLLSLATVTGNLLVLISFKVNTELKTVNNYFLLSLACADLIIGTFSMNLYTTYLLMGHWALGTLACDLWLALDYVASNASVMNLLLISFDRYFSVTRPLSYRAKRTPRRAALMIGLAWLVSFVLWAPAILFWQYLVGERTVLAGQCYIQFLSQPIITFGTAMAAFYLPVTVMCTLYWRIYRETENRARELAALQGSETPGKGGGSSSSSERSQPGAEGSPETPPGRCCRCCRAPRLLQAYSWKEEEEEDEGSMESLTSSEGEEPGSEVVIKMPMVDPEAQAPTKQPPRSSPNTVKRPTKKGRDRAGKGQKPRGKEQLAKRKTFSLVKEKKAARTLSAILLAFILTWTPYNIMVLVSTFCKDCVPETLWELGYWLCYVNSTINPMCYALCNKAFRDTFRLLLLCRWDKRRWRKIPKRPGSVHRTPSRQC
Summary of the method: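 CHO-NFAT cells expressing the named muscarinic receptor (human M1–M4; rhesus, dog or rat M1 in CHO-K1) were plated at 25,000 cells/well and grown overnight at 37 °C, 6% CO2. Cells were loaded with 1 μM Fluo-4AM for 1 h, washed, and preincubated 4 min with serially diluted compound (final DMSO 0.67%). They were then stimulated 4 min with an EC20 of ACh, and Ca2+ flux was read by FLIPR384.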

[4] = Plasma protein binding in rat serum by equilibrium dialysis method; assay type: ADME, cell-free; conditions: read-out: PPB (converted)
Summary of the method: (§1)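 Protein binding measured by equilibrium dialysis against rat or human serum.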

[5] = Plasma protein binding in human serum by equilibrium dialysis method; assay type: ADME, cell-free; conditions: read-out: PPB (converted); summary of the method: as §1
[6] = Passive permeability of the compound at 5 uM; assay type: ADME; conditions: not told
Plasma = assay: Drug level in Sprague-Dawley rat plasma at 10 mg/kg, po; assay type: ADME, organism-based; design: dose 10 mg/kg, route oral; conditions: in vivo
Summary of the method: (§2)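 Rats dosed orally at 10 mpk. Plasma, brain and CSF sampled at 2 h and concentrations determined by bioanalysis.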

Brain = assay: Drug level Sprague-Dawley rat brain at 10 mg/kg, po; assay type: ADME, organism-based; design: dose 10 mg/kg, route oral; conditions: in vivo, read-out: Drug uptake; summary of the method: as §2
Cerebrospinal fluid = assay: Drug level in Sprague-Dawley rat cerebrospinal fluid at 10 mg/kg, po; assay type: ADME, organism-based; design: dose 10 mg/kg, route oral; conditions: in vivo, read-out: Drug uptake; summary of the method: as §2
[7] = Ratio of drug level in brain to plasma of Sprague-Dawley rat at 10 mg/kg, po; assay type: ADME, organism-based; design: dose 10 mg/kg, route oral; conditions: read-out: BPR; summary of the method: as §2
[8] = Ratio of drug level in cerebrospinal fluid to fraction unbound level in plasma of Sprague-Dawley rat at 10 mg/kg, po; assay type: ADME, organism-based; design: dose 10 mg/kg, route oral; conditions: in vivo
[9] = Fraction unbound in human plasma; assay type: ADME, cell-free
[10] = Fraction unbound in rat plasma; assay type: ADME, cell-free
[11] = Oral bioavailability in rat at 3 mg/kg; assay type: ADME, organism-based; conditions: in vivo
Summary of the method: (§3)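 Rats (n = 2) dosed orally at 3 mg/kg and IV at 1 mg/kg. Interanimal variability under 20% for all values.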

[12] = Half life in rat at 3 mg/kg, po and 1 mg/kg, iv; assay type: ADME, organism-based; conditions: in vivo; summary of the method: as §3
[13] = Clearance in rat at 3 mg/kg, po and 1 mg/kg, iv; assay type: ADME, organism-based; conditions: in vivo; summary of the method: as §3
[14] = Oral bioavailability in dog at 3 mg/kg; assay type: ADME, organism-based, Canis lupus familiaris; conditions: in vivo
Summary of the method: (§4)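 Dog PK, n = 2 animals. Given orally at 3 mg/kg and intravenously at 1 mg/kg. Interanimal variability under 20% for all values.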

[15] = Half life in dog at 3 mg/kg, po and 1 mg/kg, iv; assay type: ADME, organism-based, Canis lupus familiaris; conditions: in vivo; summary of the method: as §4
[16] = Clearance in dog at 3 mg/kg, po and 1 mg/kg, iv; assay type: ADME, organism-based, Canis lupus familiaris; conditions: in vivo; summary of the method: as §4
[17] = Lipophilicity, log P of the compound; assay type: physicochemical; conditions: octanol/water
Canis familiaris = assay: Metabolic stability in po dosed portal vein cannulated dog assessed as level of presystemic G1 glucuronidation by scintillation counting; assay type: ADME, organism-based, Canis lupus familiaris; conditions: in vivo

Row | Compound | IP [3] | fraction unbound [4] | fraction unbound [5] | also measured
1 | N#Cc1ccc(N2CCN(Cc3cc(C(=O)O)c(=O)n4ccccc34)CC2)cc1 |  |  |  | Activity (Mus musculus [1]): Active
2 | COc1ccc(Cn2cc(C(=O)O)c(=O)c3ccccc32)cc1 |  |  |  | Activity (Mus musculus [2]): Active
3 | Cc1cccc(C2(C#N)CCN(Cc3cc(C(=O)O)c(=O)n4ccccc34)CC2)n1 | 148 nM | 0.249 | 0.158 | 
4 | CCc1ccnc(C2(C#N)CCN(Cc3cc(C(=O)O)c(=O)n4ccccc34)CC2)c1 | 84 nM | 0.272 | 0.134 | 
5 | N#CC1(c2ccncc2)CCN(Cc2cc(C(=O)O)c(=O)n3ccccc23)CC1 | 938 nM |  |  | 
6 | N#CC1(c2ccccc2)CCN(Cc2cc(C(=O)O)c(=O)n3ccccc23)CC1 | 151 nM | 0.135 | 0.101 | Papp at 5 µM [6]: 27 ×10⁻⁶ cm/s; concentration (Plasma): 321 nM; concentration (Brain): 127 nM; concentration (Cerebrospinal fluid): 8 nM; Kp [7]: 0.39; Ratio [8]: 0.25; fraction unbound [9]: 0.1; fraction unbound [10]: 0.1
7 | COc1ccnc(C2(C#N)CCN(Cc3cc(C(=O)O)c(=O)n4ccccc34)CC2)c1 | 224 nM | 0.485 | 0.217 | 
8 | Cc1ccccc1C1(C#N)CCN(Cc2cc(C(=O)O)c(=O)n3ccccc23)CC1 | 68 nM | 0.051 | 0.038 | Papp at 5 µM [6]: 24 ×10⁻⁶ cm/s; concentration (Plasma): 234 nM; concentration (Brain): 114 nM; concentration (Cerebrospinal fluid): 16 nM; Kp [7]: 0.48; Ratio [8]: 0.5
9 | N#CC1(c2cc(F)ccn2)CCN(Cc2cc(C(=O)O)c(=O)n3ccccc23)CC1 | 244 nM |  |  | 
10 | Cc1ccnc(C2(C#N)CCN(Cc3cc(C(=O)O)c(=O)n4ccccc34)CC2)c1 | 44 nM | 0.467 | 0.235 | Papp at 5 µM [6]: 27 ×10⁻⁶ cm/s; concentration (Plasma): 3070 nM; concentration (Brain): 233 nM; concentration (Cerebrospinal fluid): 180 nM; Kp [7]: 0.07; Ratio [8]: 0.25; bioavailability [11]: 24%; half-life [12]: 1.9 h; clearance [13]: 17.7 mL/min/kg; bioavailability [14]: 47%; half-life [15]: 3.9 h; clearance [16]: 10.1 mL/min/kg
11 | N#CC1(c2cccnc2)CCN(Cc2cc(C(=O)O)c(=O)n3ccccc23)CC1 | 363 nM | 0.509 | 0.361 | Papp at 5 µM [6]: 39 ×10⁻⁶ cm/s; concentration (Plasma): 1720 nM; concentration (Cerebrospinal fluid): 40 nM; Ratio [8]: < 0.1; logP [17]: -0.4
12 | Cc1cccc(C2(C#N)CCN(Cc3cc(C(=O)O)c(=O)n4ccccc34)CC2)c1 | 88 nM | 0.059 | 0.048 | 
13 | O=C(O)c1cc(CN2CCC(c3ccccc3)CC2)c2ccccn2c1=O | 1340 nM |  |  | 
14 | N#CC1(c2cc(C(F)(F)F)ccn2)CCN(Cc2cc(C(=O)O)c(=O)n3ccccc23)CC1 | 2720 nM |  |  | 
15 | Cc1cccnc1C1(C#N)CCN(Cc2cc(C(=O)O)c(=O)n3ccccc23)CC1 | 1940 nM |  |  | 
16 | CSc1cccc(C2(C#N)CCN(Cc3cc(C(=O)O)c(=O)n4ccccc34)CC2)n1 | 100 nM | 0.057 | 0.012 | 
17 | N#CC1CCN(Cc2cc(C(=O)O)c(=O)n3ccccc23)CC1 | 7650 nM |  |  | 
18 | Cc1ccc(C2(C#N)CCN(Cc3cc(C(=O)O)c(=O)n4ccccc34)CC2)nc1 | 204 nM | 0.348 | 0.175 | 
19 | N#CC1(c2ccc(F)cc2)CCN(Cc2cc(C(=O)O)c(=O)n3ccccc23)CC1 | 194 nM |  |  | 
20 | N#CC1(c2cccc(F)c2)CCN(Cc2cc(C(=O)O)c(=O)n3ccccc23)CC1 | 562 nM |  |  | 
21 | N#CC1(c2cc(-c3ccccc3)ccn2)CCN(Cc2cc(C(=O)O)c(=O)n3ccccc23)CC1 | 659 nM |  |  | 
22 | N#CC1(c2ccccc2F)CCN(Cc2cc(C(=O)O)c(=O)n3ccccc23)CC1 | 81 nM | 0.102 | 0.055 | 
23 | [3H]OC(=O)c1cc(CN2CCC(C#N)(c3ccccn3)CC2)c2ccccn2c1=O |  |  |  | Stability (Canis familiaris): 50%
24 | COc1ccccc1C1(C#N)CCN(Cc2cc(C(=O)O)c(=O)n3ccccc23)CC1 | 164 nM |  |  | 
25 | N#CC1(c2cccc(Cl)n2)CCN(Cc2cc(C(=O)O)c(=O)n3ccccc23)CC1 | 133 nM | 0.218 | 0.071 | 
